Source: PubChem
Only some compounds are listed: those with a hit (about 3.8% of all), similar ones and a draw of the others.
Hep lipid drop – hepatic lipid droplet formation modulation. inhibition, % at 6.5 µM. 0.4% of 240,000 active. AML12 mouse hepatocytes, oleate lipid droplets, BODIPY imaging;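 active means lipid droplet intensity inhibited by at least 50%, with more than 500 cells counted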
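Assay system: AML12 hepatocytes (mouse); Probe or stimulus: oleic acid at 100 µM to induce lipid droplet formation; Dosing: compound at 6.5 µM only; Schedule: compound with oleate, overnight; Detection: fluorescence imaging, 20x objective, two fields per well; Measure: % inhibition of lipid droplet signal.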
RGS4 inh – inhibitors of human RGS4; P49798; HEK293 M3R/RGS4 inducible, Fluo-4 calcium flux; hits give high values; triggered by carbachol at its EC20; B-score at 10 µM; 0.45% of 310,000 active; AID 463165;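 active means B-score, a plate-corrected calcium signal, over three deviations above library mean, with baseline fluorescence within five deviations of library mean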;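 further: RGS4 expression induced by doxycycline in cells with stable M3 receptor; B-score is computed from the integrated fluorescence ratio over baseline after carbachol; higher B-score means a larger calcium signal and so more RGS4 inhibition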
Target sequence (P49798 whole entry, looked up): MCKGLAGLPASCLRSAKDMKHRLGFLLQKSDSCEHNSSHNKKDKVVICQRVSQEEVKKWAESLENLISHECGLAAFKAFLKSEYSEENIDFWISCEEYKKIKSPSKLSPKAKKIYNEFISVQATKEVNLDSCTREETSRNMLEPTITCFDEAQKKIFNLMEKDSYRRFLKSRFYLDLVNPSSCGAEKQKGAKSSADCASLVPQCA
MrgX1 antag – human MrgX1 receptor antagonism, primary screen | B-score at 10 µM | Q96LB2 | MRGX1-HEK293 calcium flux, Fluo-4, BAM8-22 antagonism; hits give low values | AID 588676 | 1.3% of 310,000 active;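 active means calcium-response B-score plate-corrected more than 3 library SD below zero, starting fluorescence within 5 deviations, no agonist response on first addition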;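 further: peak minus trough fluorescence over baseline after final BAM8-22 challenge near maximal dose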
Target sequence (Q96LB2 whole entry, looked up): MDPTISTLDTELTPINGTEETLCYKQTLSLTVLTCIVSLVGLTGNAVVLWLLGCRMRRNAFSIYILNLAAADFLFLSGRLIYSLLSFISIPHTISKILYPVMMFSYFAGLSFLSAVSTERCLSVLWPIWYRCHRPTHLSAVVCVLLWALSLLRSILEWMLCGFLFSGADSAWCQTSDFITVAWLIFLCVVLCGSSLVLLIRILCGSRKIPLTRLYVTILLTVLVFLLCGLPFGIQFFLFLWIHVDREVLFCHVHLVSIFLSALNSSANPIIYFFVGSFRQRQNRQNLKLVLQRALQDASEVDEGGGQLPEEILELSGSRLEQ
RGS4 act – RGS4 potentiation or activation; HEK293 M3R/inducible RGS4, carbachol calcium flux Fluo4; hits give low values; B-score at 10 µM; AID 463111; 0.92% of 310,000 active;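 active means B-score of the integrated calcium signal more than 4 SD below the library mean, with starting fluorescence not abnormally high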;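 further: negative B-score means reduced calcium response which marks RGS4 activation or potentiation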
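Test system: HEK293 cells with stable M3R and inducible RGS4; also added: carbachol at ECmax as muscarinic agonist stimulus; schedule: dye loading 30 min 37 °C, buffer rest 30 min RT; technique: kinetic calcium fluorescence imaging with Fluo4-AM dye, 2 µM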
MrgX1 agonist – agonists of human MrgX1 receptor; B-score at 10 µM; AID 588627; 0.44% of 310,000 active; MrgX1-HEK293 cells, Fluo-4 calcium fluorescence, agonist mode; hits give high values; Q96LB2;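 active means calcium response B-score plate-corrected fluorescence ratio at least 3 library SD, with starting fluorescence B-score inside 5 SD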
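times = overnight plating, then 30 min 37 °C plus 30 min room-temperature dye loading | assay system = stable human MrgX1 HEK293 cell line | input = fifteen thousand cells per well | signal = kinetic calcium dye fluorescence, Fluo-4 NW | dosing = compound delivered in addition one of three | read-out = B-scored fluorescence response ratio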
MrgX1 allo act – human MrgX1 positive allosteric modulation, primary screen. MrgX1-HEK293, Fluo-4 calcium flux, FDSS; hits give high values. B-score at 10 µM. 0.63% of 310,000 active. AID 588675;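 active means plate-corrected calcium response at least 3 library SD above typical, normal starting fluorescence, not activating the receptor alone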;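 further: compound read alongside a low EC10 to EC30 dose of BAM8-22 agonist; peak minus trough fluorescence over baseline measured at the second addition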
RGS4 act valid – RGS4 activation, validation assay; HEK293 M3R/RGS4 inducible, carbachol calcium flux Fluo4; inhibition, % at 10 µM; 89% of 1,100 active; shares compounds with RGS4 act;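 active means inhibition above 3 SD of the buffer control wells, cut at about 41% in these data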;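 further: signal is the integrated peak-minus-minimum Fluo4 fluorescence over baseline ratio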
RGS4 act ctr – RGS4 activator counter-screen hit in non-induced cells; HEK293 M3R non-induced RGS4, Fluo4 calcium flux; after carbachol challenge at its EC90; inhibition, % at 10 µM; 82% of 1,100 active; shares compounds with RGS4 act;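 active means inhibition exceeding 3 SD of buffer-only control wells, cut at about 26% in these data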;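 further: percent drop in integrated peak-minus-baseline over baseline Fluo4 ratio after carbachol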
Active calls of the source: *; i = inactive; . = not tested or not shown.

SMILES	Hep lipid drop	RGS4 inh	MrgX1 antag	RGS4 act	MrgX1 agonist	MrgX1 allo act	RGS4 act valid	RGS4 act ctr
CS(=O)(=O)c1ccccc1-c1nnc(NC(=O)c2cccc(N3C(=O)CCC3=O)c2)o1	.	i	i	i	i	i	.	.
COC(=O)CCC(=O)NNC(=O)c1ccc([N+](=O)[O-])cc1	4.7	i	i	i	i	i	.	.
CCOC(=O)c1c(NC(=O)CSc2nnc(-c3ccccc3)n2CC)sc(C(C)=O)c1C	.	i	i	i	i	i	.	.
COc1ccc(C2(CNC(=O)Cc3ccccc3)CCCC2)cc1OC	.	i	i	-7.97*	i	i	0.0	0.0
CCN1CCCC1CNCc1ccccc1OCc1ccc(F)cc1 (configuration not stated)	-2.6	i	i	-7.62*	i	i	46.0*	0.0
COC(=O)c1ccc(OCCN2CCCCCC2)cc1	6.5	i	i	-7.85*	i	i	66.0*	83.8*
COc1ccc(N(C(=O)Nc2ccc(Cl)cc2)C2=NCCC2)cc1	11.0	i	i	-10.2*	i	i	78.5*	37.8*
COC(=O)c1cc2ccsc2n1Cc1nc(-c2ccc(OC)cc2)oc1C	-31.3	i	i	-11.2*	i	i	92.5*	79.3*
COC(=O)C(C)Oc1cc(C)ccc1COc1ccc(-n2nc(C)n(C(F)F)c2=O)cc1 (configuration not stated)	.	i	i	i	i	i	.	.
CCCCCCCNC(=O)CN1C(=O)CSc2ccc(S(=O)(=O)N3CCOCC3)cc21	0.8	i	i	i	i	i	.	.
COCCCNC(=O)c1c(N)n(/N=C/c2cccs2)c2nc3ccccc3nc12	23.0	i	i	-8.13*	i	i	0.0	0.0
O=C(Nc1ccc2c(c1)C(=O)NC2=O)c1cc(Cl)ccc1Cl	-11.7	i	i	i	i	i	.	.
Cn1c(SCCOc2ccccc2F)nc2ccccc2c1=O	-1.8	i	i	-7.81*	i	i	92.0*	80.8*
CCCn1nc(NS(C)(=O)=O)c2cc3cccc(C)c3nc21	.	i	i	i	i	i	.	.
Cc1cc(OCC(=O)Nc2ccc(S(=O)(=O)N3CCN(C)CC3)cc2)ccc1Cl	-103.8	i	i	-8.3*	i	i	0.0	0.0
CN(CCOC(=O)C1c2ccccc2Oc2ccccc21)C(C)(C)C	.	i	i	-7.88*	i	i	93.0*	96.3*
Cc1ccc(N(Cc2ccc([N+](=O)[O-])cc2)C(=O)c2ccco2)cc1C	-1.9	i	i	-11.1*	i	i	88.0*	40.3*
CCCCn1c(-c2csc(C(C)C)c2)n[nH]c1=S	-5.9	i	i	-9.65*	i	i	91.5*	60.3*
CC(C)C(c1nnnn1C1CCCCC1)N1CCCc2ccccc21 (configuration not stated)	-2.9	i	i	i	i	i	.	.
CCOC(=O)C1=C(C)NC(C)=C(C(=O)OC)C1c1cccc([N+](=O)[O-])c1 (configuration not stated)	4.1	i	i	i	i	i	.	.
CN(CC(=O)NCCc1ccccc1)Cc1ccco1	-11.3	i	i	i	i	i	.	.
O=S(=O)(Nc1ncccn1)c1ccc(F)cc1	-8.5	i	i	i	i	i	.	.
O=S(=O)(c1ccc(N2CC=C(c3ccccc3)CC2)nc1)N1CCCC1	1.6	i	i	-9.32*	i	i	54.5*	0.0
CCOC(=O)C1=C(N)OC2=C(C(=O)CCC2)C1c1ccccc1OCC (configuration not stated)	.	i	i	i	i	i	.	.
CC(=O)c1ccc(N2CCN(C(=S)Nc3ccc(Oc4ccccc4)cc3)CC2)cc1	-2.7	i	i	i	i	i	.	.
SMILES	Hep lipid drop	RGS4 inh	MrgX1 antag	RGS4 act	MrgX1 agonist	MrgX1 allo act	RGS4 act valid	RGS4 act ctr
Cc1cc(NC(=O)c2ccc3c(c2)OCCO3)ccc1NC(=O)c1cc2ccccc2o1	-1.2	i	i	-8.67*	i	i	77.5*	0.0
CCc1ccc(NS(=O)(=O)c2cccc3nsnc23)cc1	-18.9	i	i	-8.56*	i	i	72.5*	83.8*
CCOc1ccc(-c2csc3nc[nH]c(=O)c23)cc1	1.5	i	i	i	i	i	.	.
FC(F)C(F)(F)C(F)(F)C(F)(F)c1cc(-c2ccccc2)n[nH]1	7.1	i	i	i	i	i	.	.
COc1ccccc1OCC(=O)Nc1cc(Cl)ccc1Oc1ccccc1	6.0	i	i	-9.12*	i	i	0.0	0.0
Cc1ccccc1Cc1c(C)nc2nc(SCC(=O)NCCCN3CCCCC3)nn2c1C	-22.4	i	i	-9.55*	i	i	74.5*	43.3*
Cc1nc2c(o1)CCc1ccccc1C2N1CCN(C)CC1 (configuration not stated)	7.5	i	i	-11.2*	i	i	95.0*	90.8*
CC1=C(C(=O)OC(C)(C)C)C(c2ccc3ccccc3c2)NC(=O)N1C (configuration not stated)	-14.7	i	i	-8.02*	i	i	93.5*	81.3*
COC(=O)C(NC(=O)COc1ccccc1)(Nc1nc2c(s1)CCCC2)C(F)(F)F (configuration not stated)	0.9	i	i	-12*	i	i	80.5*	32.8*
CC(Oc1ccccc1)C(=O)NC1CCN(Cc2ccccc2)CC1 (configuration not stated)	14.3	i	i	-8.26*	i	i	80.0*	53.3*
Cn1c(=O)n(CCOc2ccccc2Cl)c2ccccc21	.	i	i	-7.82*	i	i	88.0*	39.8*
O=S(=O)(Nc1nc2ccccc2[nH]1)c1ccc(Cl)cc1	.	i	i	-9.42*	i	i	91.5*	90.3*
COc1cc(CC2COC(c3ccc(O)c(OC)c3)C2COC(C)=O)ccc1O (configuration not stated)	2.5	.	i	.	i	i	.	.
COc1ccc(CCNc2nc(N3CCCCC3)nc(N3CCCCC3)n2)cc1OC	-7.5	i	i	-8.36*	i	i	76.5*	46.3*
O=C(Nc1nc(-c2ccc(Cl)s2)cs1)c1cccs1	.	i	i	i	i	i	.	.
